# TRPC4 inh: inhibitors of mouse TRPC4 channel, primary screen, Fluo4 calcium, HEK293 TRPC4beta/mu-opioid cells | Short transient receptor potential channel 4 (Mus musculus), Q9QUQ5 | AID 2247, 2010 | DAMGO-evoked Fluo4 calcium flux; active compounds read low | B-score at 10 µM | actives 0.39% (n = 300,000);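 active means B-score over 3 SD under the library average, no early fluorescence shift, positive overall ratio signal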
#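 test system = HEK293 cells with stable TRPC4beta plus mu-opioid receptor expression | detection = Fluo4 Ca2+ flux fluorescence | read-out = integrated fluorescence ratio relative to baseline, converted to per-well B score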
# TRPC4 potent: positive allosteric modulators of TRPC4, primary screen, cell-based, mouse TRPC4beta, HEK293 mu-opioid, Fluo-4 calcium | Short transient receptor potential channel 4 (Mus musculus), Q9QUQ5 | DAMGO EC20, Fluo-4 Ca2+ flux; active compounds read high | B-score at 10 µM | actives 0.42% (n = 310,000) | AID 2227, 2009;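 active means B-score of calcium response area above 5 SD of library B-scores, with initial fluorescence ratio within 5 SD of library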;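 further: B-score of integrated fluorescence ratio over time as area under calcium response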
# TRPC4 agonist: activators of mouse TRPC4 channel, primary screen, Fluo4 calcium, HEK293 TRPC4beta/mu-opioid cells; Short transient receptor potential channel 4 (Mus musculus), Q9QUQ5; Fluo4 calcium fluorescence; active compounds read high; B-score at 10 µM; actives 0.49% (n = 310,000); AID 2237, 2010;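 active means B-score above 5 SD of library B-scores, and initial fluorescence ratio not above library mean plus 5 SD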;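 further: positive B-score marks a calcium rise read as TRPC4 activation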
#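 System: HEK293 cells stably co-expressing mouse TRPC4beta and mu-opioid receptor; Schedule: Fluo4 dye loading 45 min at room temperature, 110 s recording; Detection: Fluo4 fluorescence, kinetic; Evaluation: B-scored integrated calcium fluorescence ratio; Controls: buffer (low) and maximal DAMGO (high).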
# TRPC6 act: mouse TRPC6 channel activators, primary screen, cell-based, HEK293, membrane potential dye. Short transient receptor potential channel 6 (Mus musculus), Q61143. actives 0.13% (n = 310,000). B-score at 10 µM. HEK293-TRPC6 membrane potential dye fluorescence; active compounds read high;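 active means B-score of the integrated fluorescence ratio above library mean plus 3 SD, and starting fluorescence ratio within library mean plus 5 SD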;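 further: higher score means more depolarization so channel activation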
# Kir21 inh: inhibitors of mouse Kir2.1 inward-rectifier potassium channel; Inward rectifier potassium channel 2 (Mus musculus), P35561; HEK293-Kir2.1, FluxOR thallium flux fluorescence; active compounds read low; B-score at 10 µM; actives 0.85% (n = 310,000); AID 1672, 2009;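 active means fluorescence ratio B-score at or below minus 3 SD of library scores, with starting-brightness B-score within 2 SD, cut at about -4.2 in these data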;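 further: channel flux triggered by added potassium and thallium sulfate stimulus; B-score of peak minus minimum fluorescence over baseline after thallium stimulus; more negative B-score means stronger Kir2.1 block with less thallium influx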
# Target sequence (P35561 whole entry, looked up): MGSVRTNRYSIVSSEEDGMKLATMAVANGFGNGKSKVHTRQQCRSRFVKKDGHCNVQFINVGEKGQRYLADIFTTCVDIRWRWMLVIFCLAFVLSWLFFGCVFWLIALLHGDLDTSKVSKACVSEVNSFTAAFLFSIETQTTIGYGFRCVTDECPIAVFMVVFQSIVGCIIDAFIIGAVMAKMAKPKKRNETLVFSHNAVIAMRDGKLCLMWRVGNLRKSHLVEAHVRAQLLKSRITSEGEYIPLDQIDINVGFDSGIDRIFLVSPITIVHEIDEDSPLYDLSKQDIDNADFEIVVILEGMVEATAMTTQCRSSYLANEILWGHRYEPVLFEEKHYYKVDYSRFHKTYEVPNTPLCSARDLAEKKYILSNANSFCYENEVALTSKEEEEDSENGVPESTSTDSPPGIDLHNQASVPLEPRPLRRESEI
# TRPC6 inhibitor: mouse TRPC6 channel inhibitors, primary screen, cell-based, HEK293, membrane potential dye. Short transient receptor potential channel 6 (Mus musculus), Q61143. ACh-evoked depolarization; active compounds read low. actives 1.1% (n = 310,000). B-score at 10 µM;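 active means B-score under library mean minus 3 SD, initial fluorescence not abnormally high, positive integrated signal ratio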;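 further: B-score derived from integrated fluorescence ratio over the kinetic read; more negative B-score means stronger inhibition of depolarization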
# An asterisk follows results filed as active; i = inactive; . = no result given. Shown are actives, neighbours in structure and some others; about 3% of the full set was active somewhere.
SMILES,TRPC4 inh,TRPC4 potent,TRPC4 agonist,TRPC6 act,Kir21 inh,TRPC6 inhibitor
O=C(NCc1ccccc1Cl)C(=O)NCC1OCCN1S(=O)(=O)c1ccc(F)cc1 (stereo unspecified),i,i,i,i,-1.57,i
CN(Cc1ccccc1O)CC1CCCN(CCc2ccc(Cl)cc2)C1 (stereo unspecified),i,i,i,i,-14.5*,i
C/C=C/c1ccc(OCCN2CCc3ccccc3C2)c(OC)c1,i,i,i,i,-11.2*,i
COc1ccc(CNc2nc3ccccc3n2Cc2ccccc2)cc1OC,i,i,i,i,-2.89,i
Cc1oc(-c2ccoc2)nc1CN(Cc1ccccc1)CC1CC1,-9*,i,i,i,-0.58,i
Cn1c(N2CCN(C(=O)Nc3ccc(F)cc3)CC2)nc2ccccc21,i,i,88*,i,0.73,i
CC[C@@H](C)[C@H](NC(=O)OC(C)(C)C)c1nnc(S(=O)(=O)Cc2cc(C)ccc2C)o1,i,i,i,i,-9.11*,i
CCn1c(CNc2ccc(Cl)cc2)nnc1SCC#N,i,i,i,i,0.59,i
COCCN1CC(CNC(=O)c2cc(COc3ccccc3SC)on2)CC1=O (stereo unspecified),i,i,i,i,-1.15,i
Cc1ccc(S(=O)(=O)c2c(C(=O)c3ccccc3)cnc3cc4c(cc23)OCCO4)cc1,i,18*,i,i,2.22,i
COC(=O)c1sccc1NC(=S)N1CCN(C)CC1,i,i,50*,i,-0.04,i
COc1cc(C)c(S(=O)(=O)NOCc2ccccc2)c(C)c1C,i,i,i,i,-7.11*,i
CC1=CC(=O)C(C(C)C)=C/C1=N/OS(=O)(=O)c1ccccc1,i,21*,i,i,-2.92,i
CCN(c1ccc2c(c1)OCO2)S(=O)(=O)c1cc(Br)cc2c1N(C(C)=O)CC2,i,i,i,i,2.5,i
CCCCn1c(N)c(N(CCOC)C(=O)c2ccc(-c3ccc(C(C)=O)cc3)o2)c(=O)[nH]c1=O,i,92*,i,i,0,i
CC(C)C(=O)Nc1nnc(S(=O)(=O)N(C)c2ccc(Cl)cc2)s1,i,i,i,i,-1.11,i
CCn1c(=O)cc(OCC(=O)NCCCN2CCC(C)CC2)c2ccccc21,i,i,i,i,-1.09,i
COc1ccc(CN(C)C(=O)c2cc(S(=O)(=O)Nc3ccccc3F)ccc2C)c(OC)c1,i,i,i,i,0.21,i
CCCN1CCN(C(=S)NCc2ccc(Cl)cc2)CC1,i,22*,i,i,0.2,i
Cc1ccc(S(=O)(=O)CCC(=O)Nc2sccc2C#N)cc1,i,i,i,i,-4.62*,i
O=C(Nc1ccc(N2C(=O)CCC2=O)cc1Cl)c1cccs1,i,i,i,i,-1.04,i
CCOC(=O)C(=O)Nc1ccc(S(=O)(=O)Nc2nccs2)cc1,i,i,i,i,2.26,i
COc1ccc(-c2nsc3c(N4CCCCC4)ncnc23)cc1,i,i,i,i,-2.17,i
COc1ccc(C(=O)CC(=O)Nc2ccc([N+](=O)[O-])cc2)cc1,i,i,i,i,-0.57,i
COc1ccc(N2CCN(C(=O)c3ccc(N(C)S(=O)(=O)c4ccc(OC)cc4)cc3)CC2)cc1,i,i,i,i,0.81,i
SMILES,TRPC4 inh,TRPC4 potent,TRPC4 agonist,TRPC6 act,Kir21 inh,TRPC6 inhibitor
c1ccc(-c2c(-c3ccccc3)n(Cc3ccco3)c3ncnc(NCCCn4ccnc4)c23)cc1,i,i,i,i,-2.94,i
CC1(C)CC(NCCN2CCN(C3=CC(=C(C#N)C#N)CC(C)(C)C3)CC2)=CC(=C(C#N)C#N)C1,.,i,55*,i,0.09,i
O=C(Nc1ccccc1N1CCOCC1)c1ccc(Br)o1,i,i,i,i,0.23,i
Cc1ccc(CNCC(O)(c2ccccc2)c2ccc(F)cc2)cc1 (stereo unspecified),i,i,i,i,-8.95*,i
Cc1cccc(N2CCN(C(=O)CSc3nc4ccccc4nc3N3CC(C)OC(C)C3)CC2)c1C (stereo unspecified),i,i,i,i,0.11,i
COc1ccccc1CC1S/C(=N/N=C/c2ccco2)NC1=O (stereo unspecified),i,i,i,i,0.83,i
OC1(c2ccc(Br)cc2)CCN(Cc2cccc(Br)c2)CC1,i,i,i,i,-10.9*,i
Cc1cccc(C)c1OCCCn1ccnc1,i,i,i,i,-0.37,i
CC(=O)N1CCCc2cc(S(=O)(=O)N3CCN(C4CCCCC4)CC3)ccc21,i,i,57*,i,-3.29,i
O=C(CSc1nnc(-c2ccc(Cl)cc2Cl)n1C1CCCCC1)N1CCCC1,-6*,i,i,i,-0.03,i
CCn1c(N2CCN(C(=S)NC)CC2)nc2ccccc21,i,i,68*,i,0.46,i
CN(C)CCNC(=O)COc1ccc(C23CC4CC(CC(C4)C2)C3)cc1,i,i,i,i,-6.53*,i
COc1ccc(Nc2nc(-c3sc(N)nc3C)cs2)cc1,i,i,i,i,0.21,i
COc1cc(/C=C2/C(=O)NN(c3cccc(C)c3)C2=O)ccc1OC(=O)c1ccco1,i,22*,i,i,-6.07*,i
CCc1ccc(C(=O)CN2CCSC2=N)cc1,i,i,i,i,-4.49*,i
COc1ccc(CCn2c(C(C)C)nc3oc4ccccc4c(=O)c3c2=O)cc1,i,i,i,i,0,i
COc1ccc(OCC(O)CN2CCC(CN3C(=O)c4cccc5cccc(c45)C3=O)CC2)cc1 (stereo unspecified),i,i,i,i,-1.37,i
O=C(CC1CCCCC1)c1c(O)c2ccccc2oc1=O,i,i,99*,i,1.43,i
O=C(CNC(=O)c1ccccc1F)OCCOc1cccc(Cl)c1,i,i,i,i,0.96,i

# Source: PubChem
